The source of these data is ChEMBL document CHEMBL3580658, “Bisthiodiketopiperazines and Acorane Sesquiterpenes Produced by the Marine-Derived Fungus Penicillium adametzioides AS-53 on Different Culture Media” (J Nat Prod, 2015).

As a reminder, the MIC is the lowest concentration found to suppress growth. Low values mean a more susceptible organism, high ones a less susceptible organism. Broadly, the IC50 is the concentration at which inhibition is half-maximal.

The test system of test [1] is Vibrio parahaemolyticus. The test can be described thus: Antimicrobial activity against Vibrio parahaemolyticus QDIO-8 by XTT assay. In kind it is functional. In outline: (§1)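 Bacterial panel of two human-pathogenic and seven aquacultural strains, run by a previously described method. Chloramphenicol served as the positive control against bacteria.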
Test [2] relates to Gaeumannomyces graminis. Nature of the test: Antimicrobial activity against Gaeumannomyces graminis QDAU-3 by XTT assay. In kind it is functional. In outline:
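Plant-pathogenic fungus strain QDAU-3 was obtained from Qingdao Agricultural University and tested by a previously described method. Amphotericin B was the positive control against fungi.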
For orientation: Formazan colour is commonly taken as a measure of viable cells.

Test [3] deals with A549. The test can be described thus: Cytotoxicity against human A549 cells by tetrazolium salt based quantitative colorimetric assay. It is filed as functional, cell-based.
Test [4] concerns DU-145. The test can be described thus: Cytotoxicity against human DU145 cells by tetrazolium salt based quantitative colorimetric assay. In kind it is functional, cell-based.
Test [5] concerns HeLa. The test can be described thus: Cytotoxicity against human HeLa cells by tetrazolium salt based quantitative colorimetric assay. It is filed as functional, cell-based.
Test [6] concerns HepG2. Nature of the test: Cytotoxicity against human HepG2 cells by tetrazolium salt based quantitative colorimetric assay. It is filed as functional, cell-based.
Test [7] in a line: Cytotoxicity against human HuH7 cells by tetrazolium salt based quantitative colorimetric assay. In kind it is functional, cell-based. The conditions noted are these: Huh-7.
Test [8] in a line: Cytotoxicity against human L02 cells by tetrazolium salt based quantitative colorimetric assay. It is filed as functional, cell-based.
Test [9] is described as follows: Cytotoxicity against mouse LM3 cells by tetrazolium salt based quantitative colorimetric assay. In kind it is functional, cell-based.
Test [10] deals with MCF7. The test can be described thus: Cytotoxicity against human MCF7 cells by tetrazolium salt based quantitative colorimetric assay. It is filed as functional, cell-based.
In test [11] the test system is NCI-H446. The test can be described thus: Cytotoxicity against human NCI-H446 cells by tetrazolium salt based quantitative colorimetric assay. It is filed as functional, cell-based.
Test [12] in a line: Cytotoxicity against human SGC7901 cells by tetrazolium salt based quantitative colorimetric assay. It is filed as functional, cell-based. Particulars: SGC-7901.
For test [13], the system named is SW1990. Nature of the test: Cytotoxicity against human SW1990 cells by tetrazolium salt based quantitative colorimetric assay. In kind it is functional, cell-based.
Test [14] concerns SW480. Nature of the test: Cytotoxicity against human SW480 cells by tetrazolium salt based quantitative colorimetric assay. It is filed as functional, cell-based.
The subject of test [15] is U-251. Nature of the test: Cytotoxicity against human U251 cells by tetrazolium salt based quantitative colorimetric assay. In kind it is functional, cell-based.
The test system of test [16] is Artemia salina. Nature of the test: Cytotoxicity in brine shrimp. The conditions noted are these: read-out: LD50 (the source's name). It is filed as functional.
In test [17] the test system is Staphylococcus aureus. Nature of the test: Antimicrobial activity against Staphylococcus aureus EMBLC-2 by XTT assay. It is filed as functional. An outline of the steps:
as §1

The test system of test [18] is Aeromonas hydrophila. Nature of the test: Antimicrobial activity against Aeromonas hydrophila QDIO-1 by XTT assay. It is filed as functional. In outline: as §1
Test [19] relates to Vibrio harveyi. The test can be described thus: Antimicrobial activity against Vibrio harveyi QDIO-7 by XTT assay. It is filed as functional. An outline of the steps:
as §1

The structures appear in SMILES notation. ≈ marks a conversion by molar mass, not a printed value. Some results are limits rather than exact numbers.

Take `COc1ccc([C@@H]2SS[C@@]34C[C@]5(O)[C@H](Cl)C=C[C@@H](O)[C@@H]5ON3C(=O)[C@@H]2N(C)C4=O)c(O)c1OC`: the MIC turned out to be 8 µg/mL (≈ 15.1 µM) in test [1]; 16 µg/mL (≈ 30.1 µM) in test [2]; 8 µg/mL (≈ 15.1 µM) in [17]; 8 µg/mL (≈ 15.1 µM) in test [18]; 32 µg/mL (≈ 60.3 µM) in test [19]. For the same molecule, the IC50 in test [3], in test [4], in test [5], in [6], in test [7] and in [8] was over 10 µM each time. The IC50 in [9], in test [10], in [11], in [12], in test [13] and in test [14] was over 10 µM in each case. For the same molecule, the IC50 in [15] was over 10 µM. Also, the LC50 in [16] came to 4.8 µM.

Consider `COc1ccc([C@@H]2SS[C@@]34C[C@]5(O)[C@H](O)C=C[C@@H](O)[C@@H]5ON3C(=O)[C@@H]2N(C)C4=O)c(O)c1OC`, for which the IC50 in test [3], in [4], in test [5], in test [6], in test [7] and in test [8] was over 10 µM each time. Also, the 50% inhibitory concentration (IC50) in test [9], in [10], in [11], in test [12], in [13] and in test [14] was over 10 µM in each case. Besides, the IC50 in test [15] is over 10 µM. Also, it took 64 µg/mL (≈ 125 µM) to inhibit growth in test [17] (MIC).

As for `C=C(C)[C@H]1[C@H](OC(C)=O)C[C@H](C)[C@@]12CC=C(C)[C@@H](O)C2`, the IC50 in test [3], in test [4], in test [5], in test [6], in test [7] and in test [8] was over 10 µM throughout. In addition, the half-inhibitory concentration (IC50) in [9], in test [10], in [11], in test [12], in test [13] and in test [14] was over 10 µM throughout. Moreover, in [15], the IC50 was over 10 µM.

Take `C=C(C)[C@H]1[C@H](OC(C)=O)C[C@H](C)[C@@]12CC=C(CO)[C@@H](O)C2`: the IC50 in test [3], in [4], in test [5], in test [6], in test [7] and in [8] was over 10 µM in each case. The IC50 in test [9] was over 10 µM; in test [10] it was over 10 µM; in test [11] it was 5 µM; in test [12], over 10 µM; in test [13], over 10 µM; in test [14] it was over 10 µM. Also, the IC50 in [15] is over 10 µM.

For `COc1cc2c(c(OC)c1OC)-c1ccc(OC)c(=O)cc1[C@@H](NC(C)=O)CC2` [COLCHICINE], the LC50 in [16] turned out to be 8.1 µM.
